Assay results: ChEMBL document CHEMBL2176904, “Nonpeptidic lysosomal modulators derived from z-phe-ala-diazomethylketone for treating protein accumulation diseases” (ACS Med Chem Lett, 2012)
Blank lines part the entries; values can stand above or below the compound they belong to. Calls of active or inactive are those of the source. The rule behind the calls is not given here.

Key:
Cathepsin B [1] = molecular target: T1, Cathepsin B (Homo sapiens, UniProt P07858); experiment: Inhibition of cathepsin-B using Z-Arg-Arg AMC as substrate by fluorescence assay
In short: (§1)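 Z-Arg-Arg AMC as fluorogenic substrate, compounds titrated. Mean fluorescence units ± SEM were normalized to percent of control. Percent inhibition and IC50 range were fitted by nonlinear regression with one-site competition equations. Untreated control activity was compared with the highest compound concentration by unpaired t test.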

Hippocampus [2] = experiment: Up-regulation of cathepsin-B level in lysosome of rat hippocampal slice cultures at 0.3 to 1 uM after 4 days by immunoblot analysis; assay type: functional, tissue-based
In short: (§2)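 Organotypic hippocampal slice cultures from rat were treated daily with compound or vehicle. Cathepsin immunoreactivity was measured by immunoblot image analysis and reported as mean IOD ± SEM. Where stated, brefeldin A was co-present.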

Hippocampus [3] = experiment: Up-regulation of cathepsin-D level in lysosome of rat hippocampal slice cultures at 0.3 to 1 uM after 4 days by immunoblot analysis; assay type: functional, tissue-based; in short: as §2
Cathepsin B [4] = molecular target: T1, Cathepsin B; experiment: Inhibition of cathepsin-B using Z-Arg-Arg AMC as substrate by fluorescence assay relative to control; settings: concentration not given here; in short: as §1
Hippocampus [5] = experiment: Up-regulation of cathepsin-B level in lysosome of rat hippocampal slice cultures at 3 to 10 uM after 4 days by immunoblot analysis in presence of brefeldin-A; assay type: functional, tissue-based; in short: as §2
Hippocampus [6] = experiment: Up-regulation of cathepsin-D level in lysosome of rat hippocampal slice cultures at 3 to 10 uM after 4 days by immunoblot analysis in presence of brefeldin-A; assay type: functional, tissue-based; in short: as §2
Hippocampus [7] = experiment: Up-regulation of cathepsin-D level in lysosome of rat hippocampal slice cultures at 3 to 10 uM after 4 days by immunoblot analysis; assay type: functional, tissue-based; in short: as §2
Hippocampus [8] = experiment: Up-regulation of cathepsin-B level in lysosome of rat hippocampal slice cultures at 3 to 10 uM after 4 days by immunoblot analysis; assay type: functional, tissue-based; in short: as §2
Hippocampus [9] = experiment: Up-regulation of cathepsin-B level in lysosome of rat hippocampal slice cultures at 10 uM after 4 days by immunoblot analysis relative to PADK
Hippocampus [10] = experiment: Up-regulation of cathepsin-B level in lysosome of rat hippocampal slice cultures at 20 uM after 4 days by immunoblot analysis; assay type: functional, tissue-based; settings: 10 uM, in the assay text read “10 uM” for “20 uM”
Hippocampus [11] = experiment: Up-regulation of cathepsin-D level in lysosome of rat hippocampal slice cultures at 10 uM after 4 days by immunoblot analysis relative to PADK
Mus musculus [12] = experiment: Increase of active form of cathepsin-B level in APPSwInd transgenic mouse 20Lms/2J hippocampal homogenates at 25 mg/kg, ip qd for 9 days relative to wild type mouse; assay type: functional, organism-based; parameters: dose 25 mg/kg; settings: Hippocampus
Mus musculus [13] = experiment: Inhibition of postsynaptic loss of GluR1 protein level in APPSwInd transgenic mouse 20Lms/2J hippocampal homogenates at 25 mg/kg, ip qd for 9 days relative to wild type mouse; assay type: functional, organism-based; parameters: dose 25 mg/kg; settings: Hippocampus
Mus musculus [14] = experiment: Reduction of 8 to 10-kDa oligomeric amyloid beta species in APPSwInd transgenic mouse 20Lms/2J hippocampal homogenates at 25 mg/kg, ip qd for 9 days relative to wild type mouse; assay type: functional, organism-based; parameters: dose 25 mg/kg; settings: Hippocampus
Mus musculus [15] = experiment: Inhibition of presynaptic loss of amphiphysin-I protein level in APPSwInd transgenic mouse 20Lms/2J hippocampal homogenates at 25 mg/kg, ip qd for 9 days relative to wild type mouse; settings: Hippocampus

IC50 (Cathepsin B [1]): 2 µM
Structure (SMILES): N#[N+][CH-]C(=O)N(Cc1ccccc1)C[C@@H](O)[C@H](Cc1ccccc1)NC(=O)OCc1ccccc1

IC50 (Cathepsin B [1]): 0.08 µM
inhibition (Cathepsin B [4]): 100%
Structure (SMILES): CCCNC(=O)[C@H]1O[C@@H]1C(=O)N[C@H](C(=O)N1CCC[C@H]1C(=O)OC)[C@@H](C)CC
Activity (Hippocampus [2]): inactive
Activity (Hippocampus [3]): inactive

IC50 (Cathepsin B [1]): 9.4 µM
inhibition (Cathepsin B [4]): 100%
Structure (SMILES): C[C@H](NC(=O)[C@H](Cc1ccccc1)NC(=O)OCc1ccccc1)C(=O)C=[N+]=[N-]
Activity (Hippocampus [5]): inactive
Activity (Hippocampus [6]): inactive
Activity (Hippocampus [7]): Active
Activity (Hippocampus [8]): Active

inhibition (Cathepsin B [4]): 13%
Structure (SMILES): [N-]=[N+]=CC(=O)N(Cc1ccccc1)C[C@@H](O)[C@H](Cc1ccccc1)NC(=O)OCc1ccccc1
fold change (FC) (Hippocampus [9]): 2
Activity (Hippocampus [10]): Active
fold change (FC) (Hippocampus [11]): 2

IC50 (Cathepsin B [1]): > 100 µM
inhibition (Cathepsin B [4]): 8%
Structure (SMILES): CC(=O)N(Cc1ccccc1)C[C@@H](O)[C@H](Cc1ccccc1)NC(=O)OCc1ccccc1
Activity (Hippocampus [10]): Active
Activity (Mus musculus [12]): Active
inhibition (Mus musculus [13]): Active
Activity (Mus musculus [14]): Active
inhibition (Mus musculus [15]): Active
